Source: ChEMBL document CHEMBL1141114, “Adenosine kinase inhibitors. 5. Synthesis, enzyme inhibition, and analgesic activity of diaryl-erythro-furanosyltubercidin analogues” (J Med Chem, 2005)

Key:
Adenosine kinase = Adenosine kinase (Homo sapiens, UniProt P55263); assay: Inhibitory concentration against human recombinant adenosine kinase using [14C]AMP as radioligand
[1] = Maximum time to achieve plasma concentration at a dose of 3 mg/Kg in dog when given orally; assay type: ADME, organism-based, Canis lupus familiaris; settings: po
Outline: (§1)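 Rats and dogs, n = 3 per group. Oral dosing at 3 mg/kg as a suspension in 0.1% methylcellulose; intravenous dosing at 1 mg/kg as a solution in 75% PEG 400/25% saline. Plasma sampled at 0.25, 0.5, 1, 2, 4, 8 and 24 h and drug levels measured by HPLC. […] Parameters reported as mean ± S.D.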

[2] = Time required to be halved at a dose of 3 mg/Kg in dog when given orally; assay type: ADME, organism-based, Canis lupus familiaris; settings: in vivo, po; outline: as §1
Rattus norvegicus [3] = assay: Percent inhibition of the analgesic effect measured after carrageenan injection at a dose of 20 mg/Kg therapeutic when given orally by carrageenan-induced thermal hyperalgesia test; assay type: functional
Outline: (§2)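 Fasted male SD rats (160–180 g) were injected in the right hind plantar paw with lambda carrageenan (2 mg in 100 μL). They were gavaged with 20 mg/kg or vehicle (PEG400/0.2% Tween/5% propylene glycol), either 0.5 h before (prophylactic) or 2 h after (therapeutic) carrageenan. Hargreaves heat withdrawal was measured in the inflamed and control paws at 3.5–4.5 h.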

Rattus norvegicus [4] = assay: Percent inhibition of the analgesic effect measured after carrageenan injection at a dose of 20 mg/Kg prophylactic when given orally by carrageenan-induced thermal hyperalgesia test; assay type: functional; outline: as §2
[5] = Bioavailability at a dose of 3 mg/Kg in dog when given orally; assay type: ADME, organism-based, Canis lupus familiaris; settings: in vivo, po; outline: as §1
[6] = Bioavailability at a dose of 3 mg/Kg in rat when given orally; assay type: ADME, organism-based; settings: in vivo, po; outline: as §1
[7] = Maximum plasma concentration at a dose of 3 mg/Kg in dog when given orally; assay type: ADME, organism-based, Canis lupus familiaris; parameters: dose 3 mg/Kg, route oral; settings: po; outline: as §1
[8] = Plasma clearance at a dose of 1 mg/kg in dog when given i.v.; assay type: ADME, organism-based, Canis lupus familiaris; parameters: dose 1 mg/kg, route intravenous; settings: iv; outline: as §1
[9] = Area under the plot of plasma concentration at a dose of 3 mg/Kg in dog when given orally; assay type: ADME, Canis lupus familiaris; settings: po, read-out: AUC 0-24h; outline: as §1
[10] = Distributed volume at a dose of 3 mg/Kg in rat when given orally; assay type: ADME, organism-based; settings: in vivo, po; outline: as §1
Monkey = assay: Effective dose for the analgesic effect measured after bradykinin injection when given orally by marmoset monkey bradykinin-induced licking; (n=6); assay type: functional; settings: po
Outline: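 Six male marmosets (Callithrix jacchus, 250–340 g) got 0.3, 3, 10 or 30 mg/kg po, or 0.1% MC vehicle. At 60 min, 100 μL of 1 mM bradykinin in saline was injected intraplantar, alternating feet. Pain behaviour was scored 0–3 every 15 s for 15 min from video. Sessions were 2 weeks apart.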

Rattus norvegicus [11] = assay: Effective dose for the analgesic effect measured after carrageenan injection when given orally by carrageenan-induced mechanical hyperalgesia test; assay type: functional; settings: po
Outline: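 Fasted male SD rats (100–120 g) were dosed orally with 1, 3 or 10 mg/kg in 0.1% MC 1 h before intraplantar carrageenan (1%, 100 μL/paw). Mechanical hyperalgesia was read by Randall-Selitto analgesimeter at 3, 4 and 5 h after carrageenan.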

[12] = Plasma clearance at a dose of 3 mg/Kg in rat when given orally; assay type: ADME, organism-based; settings: po; outline: as §1
Rattus norvegicus [13] = assay: Effective dose for the analgesic effect measured at 3 hr after administration when given orally by hot plate assay; (n=6); assay type: functional; settings: po
Outline: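 Fasted male SD rats (150–200 g) were gavaged with vehicle or graded doses. Hind-paw lick latency on a 50 °C hot plate (60 s max) was measured before dosing and at 0.5–4 h after.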

[14] = Distributed volume at a dose of 1 mg/Kg in rat when given i.v.; assay type: ADME, organism-based; settings: in vivo, iv; outline: as §1
[15] = Plasma clearance at a dose of 3 mg/Kg in dog when given orally; assay type: ADME, organism-based, Canis lupus familiaris; settings: po; outline: as §1
[16] = Maximum time to achieve plasma concentration at a dose of 3 mg/Kg in rat when given orally; assay type: ADME, organism-based; settings: po; outline: as §1
[17] = Plasma clearance at a dose of 1 mg/Kg in rat when given i.v.; assay type: ADME, organism-based; settings: iv; outline: as §1
[18] = Time required to be halved at a dose of 1 mg/Kg in rat when given i.v.; assay type: ADME, organism-based; settings: in vivo, iv; outline: as §1
[19] = Area under the plot of plasma concentration at a dose of 1 mg/Kg in rat when given i.v.; assay type: ADME; settings: iv; outline: as §1
[20] = Distributed volume at a dose of 1 mg/kg in dog when given i.v.; assay type: ADME, organism-based, Canis lupus familiaris; parameters: dose 1 mg/kg, route intravenous; settings: in vivo, iv; outline: as §1
[21] = Distributed volume at a dose of 3 mg/Kg in dog when given orally; assay type: ADME, organism-based, Canis lupus familiaris; settings: in vivo, po; outline: as §1
[22] = Maximum plasma concentration at a dose of 1 mg/kg in dog when given i.v.; assay type: ADME, organism-based, Canis lupus familiaris; parameters: dose 1 mg/kg, route intravenous; settings: iv; outline: as §1
Rattus norvegicus [23] = assay: Effective dose for the […] effect measured after 5 h when given orally in rat by rotarod assay.; assay type: functional; settings: po
Outline: (§3)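 Fasted male SD rats (90–110 g) were dosed orally at 10–300 mg/kg in 0.1% MC. They were first trained to walk on a rotarod at 5 rpm for 150 s. Walking time, as a measure of sedation and ataxia, was recorded at 0, 0.5, 1, 2 and 5 h after dosing, with a 150 s cutoff.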

[24] = Maximum plasma concentration at a dose of 3 mg/Kg in rat when given orally; assay type: ADME, organism-based; parameters: dose 3 mg/Kg, route oral; settings: po; outline: as §1
Rattus norvegicus [25] = assay: Percent inhibition of the licking and biting behavior in response to formalin injection at a dose of 20 mg/Kg when given orally in rat by formalin paw assay; (n=6); assay type: functional; settings: po
Outline: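 Rats got 20 mg/kg orally in PEG 400 vehicle 2 h before intraplantar formalin, n = 6. Activity is expressed as % inhibition of licking and biting behaviour.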

[26] = Area under the plot of plasma concentration at a dose of 3 mg/Kg in rat when given orally; assay type: ADME; settings: po; outline: as §1
Rattus norvegicus [27] = assay: Effective dose for the […] effect measured after 2 hr when given orally in rat by rotarod assay.; assay type: functional; settings: po; outline: as §3
[28] = Time required to be halved at a dose of 1 mg/kg in dog when given i.v.; assay type: ADME, organism-based, Canis lupus familiaris; parameters: dose 1 mg/kg, route intravenous; settings: in vivo, iv; outline: as §1
Rattus norvegicus [29] = assay: Effective dose of the licking and biting behavior in response to formalin injection at a dose of 20 mg/Kg when given orally in rat by formalin paw assay; (n=6); assay type: functional; settings: po
[30] = Time required to be halved at a dose of 3 mg/Kg in rat when given orally; assay type: ADME, organism-based; settings: in vivo, po; outline: as §1
[31] = Maximum plasma concentration at a dose of 1 mg/Kg in rat when given i.v.; assay type: ADME, organism-based; parameters: dose 1 mg/Kg, route intravenous; settings: iv; outline: as §1
[32] = Area under the plot of plasma concentration at a dose of 1 mg/kg in dog when given i.v.; assay type: ADME, organism-based, Canis lupus familiaris; parameters: dose 1 mg/kg, route intravenous; settings: iv, read-out: AUC 0-24h; outline: as §1

Chain of Adenosine kinase (P55263 whole entry): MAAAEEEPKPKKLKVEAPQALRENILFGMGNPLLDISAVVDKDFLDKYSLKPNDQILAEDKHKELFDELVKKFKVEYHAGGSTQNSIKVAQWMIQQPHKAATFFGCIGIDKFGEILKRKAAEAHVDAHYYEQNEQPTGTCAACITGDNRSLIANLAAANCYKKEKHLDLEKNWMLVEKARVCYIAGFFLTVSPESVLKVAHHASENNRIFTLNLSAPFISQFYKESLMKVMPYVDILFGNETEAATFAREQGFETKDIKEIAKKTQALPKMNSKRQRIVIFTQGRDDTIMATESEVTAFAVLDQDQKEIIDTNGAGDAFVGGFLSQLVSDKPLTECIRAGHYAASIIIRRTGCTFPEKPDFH

Nc1ncnc2c1c(I)cn2[C@@H]1OC2(CC2)[C@@H](O)[C@H]1O
IC50 (Adenosine kinase): 600 nM

O[C@@H]1[C@H](O)CO[C@H]1n1cc(-c2ccccc2)c2c(Nc3ccc(F)cc3)ncnc21
Tmax [1]: 1.6 h | half-life [2]: 4 h | IC50 (Adenosine kinase): 6 nM | Inhibition (Rattus norvegicus [3]): 99% | Inhibition (Rattus norvegicus [4]): 151% | bioavailability [5]: 60% | bioavailability [6]: 61.2% | Cmax [7]: 628 ng/mL | clearance [8]: 6.67 mL/min/kg | AUC [9]: 5340 ng·h/mL | Vd [10]: 6.2 L/kg | ED50 (Monkey): 3.8 mg/kg | ED50 (Rattus norvegicus [11]): 2.4 mg/kg | CL/F [12]: 25 mL/min/kg | ED50 (Rattus norvegicus [13]): 16 mg/kg | Vd [14]: 6.9 L/kg | CL/F [15]: 6.67 mL/min/kg | Tmax [16]: 3.5 h | clearance [17]: 21.7 mL/min/kg | half-life [18]: 3.2 h | AUC0-8h [19]: 785 ng·h/mL | Vd [20]: 2 L/kg | Vd [21]: 2.2 L/kg | Cmax [22]: 585 ng/mL | ED50 (Rattus norvegicus [23]): 11.9 mg/kg | Cmax [24]: 135 ng/mL | inhibition in vivo at 20 mg/kg (Rattus norvegicus [25]): 76% | AUC0-8h [26]: 1440 ng·h/mL | ED50 (Rattus norvegicus [27]): 21.7 mg/kg | half-life [28]: 3.9 h | ED50 (Rattus norvegicus [29]): 3.6 mg/kg | half-life [30]: 3 h | Cmax [31]: 523 ng/mL | AUC [32]: 2970 ng·h/mL

Cc1ccccc1-c1cn([C@@H]2OC[C@@H](O)[C@H]2O)c2ncnc(Nc3ccc4c(c3)OCCO4)c12
IC50 (Adenosine kinase): 1 nM | inhibition in vivo at 20 mg/kg (Rattus norvegicus [25]): 99%

CCOc1ccc(-c2cn([C@@H]3OC[C@@H](O)[C@H]3O)c3ncnc(Nc4ccc(C#N)cc4)c23)cc1
IC50 (Adenosine kinase): 2 nM | inhibition in vivo at 20 mg/kg (Rattus norvegicus [25]): 84%

O[C@@H]1[C@H](O)CO[C@H]1n1cc(-c2ccccc2)c2c(Nc3ccc4c(c3)OCCO4)ncnc21
IC50 (Adenosine kinase): 4 nM | inhibition in vivo at 20 mg/kg (Rattus norvegicus [25]): 80%

N#Cc1ccc(Nc2ncnc3c2c(-c2ccc(Cl)cc2)cn3[C@@H]2OC[C@@H](O)[C@H]2O)cc1
IC50 (Adenosine kinase): 7 nM | inhibition in vivo at 20 mg/kg (Rattus norvegicus [25]): 75%

O[C@@H]1[C@H](O)CO[C@H]1n1cc(-c2ccccc2)c2c(Nc3ccc(Br)cc3)ncnc21
IC50 (Adenosine kinase): 5 nM | inhibition in vivo at 20 mg/kg (Rattus norvegicus [25]): 33%

C[C@H]1O[C@@H](n2cc(-c3ccccc3)c3c(Nc4ccc(F)cc4)ncnc32)[C@H](O)[C@@H]1O
inhibition in vivo at 20 mg/kg (Rattus norvegicus [25]): 59%

CCOc1ccc(Nc2ncnc3c2c(-c2ccccc2)cn3[C@@H]2OC[C@@H](O)[C@H]2O)cc1
IC50 (Adenosine kinase): 3 nM | inhibition in vivo at 20 mg/kg (Rattus norvegicus [25]): 41%

CCOc1ccc(-c2cn([C@@H]3OC[C@@H](O)[C@H]3O)c3ncnc(Nc4ccccc4OC)c23)cc1
IC50 (Adenosine kinase): 5.3 nM | inhibition in vivo at 20 mg/kg (Rattus norvegicus [25]): 16%

O[C@H]1[C@H](n2cc(-c3ccccc3)c3c(Nc4ccc(F)cc4)ncnc32)OC2(CC2)[C@H]1O
IC50 (Adenosine kinase): 0.3 nM

CC1(C)O[C@@H](n2cc(-c3ccccc3)c3c(Nc4ccccc4)ncnc32)[C@H](O)[C@@H]1O
IC50 (Adenosine kinase): 4000 nM

Nc1cccc(-c2cn([C@@H]3OC[C@@H](O)[C@H]3O)c3ncnc(Nc4ccc(F)cc4)c23)c1
IC50 (Adenosine kinase): 10 nM | inhibition in vivo at 20 mg/kg (Rattus norvegicus [25]): 31%

Nc1ncnc2c1c(I)cn2[C@@H]1OC[C@@H](O)[C@H]1O
IC50 (Adenosine kinase): 6 nM

O[C@@H]1[C@H](O)CO[C@H]1n1cc(-c2ccccc2)c2c(Nc3ccccc3)ncnc21
IC50 (Adenosine kinase): 4 nM | inhibition in vivo at 20 mg/kg (Rattus norvegicus [25]): 78%

CCOc1cccc(Nc2ncnc3c2c(-c2ccccc2)cn3[C@@H]2OC[C@@H](O)[C@H]2O)c1
IC50 (Adenosine kinase): 2 nM | inhibition in vivo at 20 mg/kg (Rattus norvegicus [25]): 76%
